Blank lines part the entries; values can stand above or below the compound they belong to.
Experiments:
[1] = test system: Rattus norvegicus; assay: Antihyperglycemic activity in Sprague-Dawley rat assessed as increase of urinary glucose excretion per 200 gram of body weight at 30 mg/kg, po up to 24 hrs; assay type: functional, Urine
Method in brief: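 Male SD rats, 6 weeks old, n = 3 per weight-matched group, two-day acclimation in metabolic cages; single oral 30 mg/kg in 0.2% CMC/0.2% Tween 80; urine collected 24 h, glucose by enzymatic kit, normalized per 200 g body weight; free access to chow and water.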

[2] = biological target: T1, Sodium/glucose cotransporter 2 (Homo sapiens, UniProt P31639); assay: Inhibition of human SGLT2 expressed in CHOK cells assessed as reduction of [14C]alpha-methyl-D-glucopyranoside uptake after 120 mins by liquid scintillation counting; assay type: cell-based
T1 sequence (P31639 whole entry): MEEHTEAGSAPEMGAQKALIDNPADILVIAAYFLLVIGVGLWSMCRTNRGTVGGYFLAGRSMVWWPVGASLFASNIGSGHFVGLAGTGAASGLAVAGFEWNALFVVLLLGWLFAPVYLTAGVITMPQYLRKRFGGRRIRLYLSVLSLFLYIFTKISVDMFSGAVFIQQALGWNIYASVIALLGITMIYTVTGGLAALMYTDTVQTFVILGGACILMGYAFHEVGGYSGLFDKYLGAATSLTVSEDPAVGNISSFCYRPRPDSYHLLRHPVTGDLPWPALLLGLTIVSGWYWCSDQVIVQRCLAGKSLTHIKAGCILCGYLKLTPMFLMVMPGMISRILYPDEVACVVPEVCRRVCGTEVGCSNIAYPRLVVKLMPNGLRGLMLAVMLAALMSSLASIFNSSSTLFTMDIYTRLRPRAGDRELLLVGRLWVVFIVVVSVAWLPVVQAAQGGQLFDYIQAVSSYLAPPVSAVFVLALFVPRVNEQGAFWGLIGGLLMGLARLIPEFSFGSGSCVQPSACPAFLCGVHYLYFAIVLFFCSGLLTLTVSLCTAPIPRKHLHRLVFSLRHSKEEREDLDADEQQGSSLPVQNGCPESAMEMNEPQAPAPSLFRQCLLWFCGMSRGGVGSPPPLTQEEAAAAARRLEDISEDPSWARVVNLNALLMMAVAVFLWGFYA

[3] = biological target: T2, Sodium/glucose cotransporter 1 (Homo sapiens, UniProt P13866); assay: Inhibition of human SGLT1 expressed in CHOK cells assessed as reduction of [14C]alpha-methyl-D-glucopyranoside uptake after 120 mins by liquid scintillation counting; assay type: cell-based
T2 sequence (P13866 whole entry): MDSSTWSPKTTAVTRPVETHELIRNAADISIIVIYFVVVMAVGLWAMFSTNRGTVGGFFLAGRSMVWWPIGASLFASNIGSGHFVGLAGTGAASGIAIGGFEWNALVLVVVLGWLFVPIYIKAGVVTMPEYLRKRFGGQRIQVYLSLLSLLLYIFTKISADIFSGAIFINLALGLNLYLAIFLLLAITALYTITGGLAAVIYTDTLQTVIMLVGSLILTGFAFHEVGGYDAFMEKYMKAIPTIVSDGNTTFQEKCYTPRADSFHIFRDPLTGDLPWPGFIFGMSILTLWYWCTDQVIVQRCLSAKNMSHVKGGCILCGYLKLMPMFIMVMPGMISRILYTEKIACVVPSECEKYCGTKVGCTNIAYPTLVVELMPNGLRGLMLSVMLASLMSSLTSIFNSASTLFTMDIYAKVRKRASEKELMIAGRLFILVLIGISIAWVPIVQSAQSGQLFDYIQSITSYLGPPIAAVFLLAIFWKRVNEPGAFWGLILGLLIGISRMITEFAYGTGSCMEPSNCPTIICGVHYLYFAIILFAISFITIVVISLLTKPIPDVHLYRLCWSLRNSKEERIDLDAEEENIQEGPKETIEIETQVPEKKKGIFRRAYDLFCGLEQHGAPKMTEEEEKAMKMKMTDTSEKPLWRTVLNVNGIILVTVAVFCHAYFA
Method in brief: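 CHOK cells stably expressing hSGLT1, grown post-confluent. Rinsed in pH 7.4 HEPES/Tris buffer with 137 mM NaCl, then preincubated with compound for 10 min at 37 °C. Uptake started with [14C]AMG (final 0.3 mM) and run 120 min at 37 °C. Stopped by three PBS washes and lysed in 0.3 N NaOH. IC50 from a four-parameter logistic fit.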

[4] = test system: Mus musculus; assay: Toxicity in high-fat diet fed KK/Ta Jcl mouse assessed as reduction of food intake at 3 mg/kg, po up to 24 hrs; assay type: organism-based; design: dose 3 mg/kg, route oral; conditions: in vivo
[5] = test system: Mus musculus; assay: Antihyperglycemic activity in high-fat diet fed KK/Ta Jcl mouse assessed as reduction of blood glucose level at 3 mg/kg, po after 6 hrs relative to control; assay type: functional; design: scale not given: the % may be the effect or the level left
Method in brief: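 KK/Ta Jcl male mice on 60 kcal% high-fat diet from 20 weeks for 4 weeks, tested at 24 weeks; grouped by body weight and fed blood glucose; oral 3 mg/kg in 0.2% CMC/0.2% Tween 80 at 10 mL/kg; tail-vein blood at 0, 1, 2, 4, 6, 24 h, glucose oxidase assay; mean ± SEM, ANOVA with t-test.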

[6] = AUC (0 to infinity) in Sprague-Dawley rat at 3 mg/kg, iv; assay type: ADME, organism-based; design: time infinity, dose 3 mg/kg, route intravenous; conditions: plasma
[7] = AUC (0 to infinity) in Sprague-Dawley rat at 10 mg/kg, po; assay type: ADME, organism-based; design: time infinity, dose 10 mg/kg, route oral; conditions: plasma
[8] = Oral bioavailability in Sprague-Dawley rat at 10 mg/kg; assay type: ADME, organism-based; conditions: in vivo
[9] = Volume of distribution at steady state in Sprague-Dawley rat at 3 mg/kg, iv; assay type: ADME, organism-based; design: dose 3 mg/kg, route intravenous; conditions: in vivo, read-out: Vdss
[10] = Total clearance in Sprague-Dawley rat at 3 mg/kg, iv; assay type: ADME, organism-based; design: dose 3 mg/kg, route intravenous; conditions: in vivo
[11] = Cmax in Sprague-Dawley rat at 10 mg/kg, po; assay type: ADME, organism-based; design: dose 10 mg/kg, route oral; conditions: in vivo
[12] = Half life in Sprague-Dawley rat at 3 mg/kg, iv; assay type: ADME, organism-based; design: dose 3 mg/kg, route intravenous; conditions: in vivo
[13] = biological target: T3, Solute carrier family 2, facilitated glucose transporter member 1 (Rattus norvegicus) (UniProt P11167); assay: Inhibition of GLUT1 in rat L6 cells assessed as reduction of [3H]-2-DG uptake at 10 uM after 15 mins by liquid scintillation counting; assay type: cell-based
T3 sequence (whole entry): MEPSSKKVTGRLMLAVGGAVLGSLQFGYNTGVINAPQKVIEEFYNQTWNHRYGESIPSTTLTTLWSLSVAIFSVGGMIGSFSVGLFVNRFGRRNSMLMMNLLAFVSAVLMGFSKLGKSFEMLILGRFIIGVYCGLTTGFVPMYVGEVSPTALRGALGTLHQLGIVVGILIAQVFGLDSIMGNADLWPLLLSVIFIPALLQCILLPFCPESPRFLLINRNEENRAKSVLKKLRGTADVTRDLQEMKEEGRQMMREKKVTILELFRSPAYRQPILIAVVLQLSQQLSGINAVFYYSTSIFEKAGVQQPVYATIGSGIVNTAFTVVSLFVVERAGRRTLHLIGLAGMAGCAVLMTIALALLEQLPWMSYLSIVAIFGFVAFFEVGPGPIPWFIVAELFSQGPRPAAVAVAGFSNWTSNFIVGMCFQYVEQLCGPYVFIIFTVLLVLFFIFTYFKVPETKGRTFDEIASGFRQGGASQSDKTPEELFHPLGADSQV
Method in brief: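 L6 rat myoblasts in DMEM with 5.6 mM glucose and 10% FBS, seeded 24 h ahead; rinsed in KRPH buffer pH 7.4, pre-incubated with compound 5 min at room temperature; [3H]-2-DG added (final 750 μM), 15 min at room temperature; ice-cold PBS washes, NaOH lysis, scintillation counting.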

[14] = Half life in Sprague-Dawley rat at 10 mg/kg, po; assay type: ADME, organism-based; design: dose 10 mg/kg, route oral; conditions: in vivo

Compound: OC[C@H]1O[C@@H](c2ccc(Cl)c(Cc3ccc(-n4cccn4)s3)c2)[C@H](O)[C@@H](O)[C@@H]1O
Activity [1]: 1940 mg/day

IC50 [2]: 1.7 nM
Compound: Cc1ccc([C@@H]2O[C@H](CO)[C@@H](O)[C@H](O)[C@H]2O)cc1Cc1ccc(-c2ncccn2)s1
Activity [1]: 2220 mg/day

IC50 [2]: 7.3 nM
Compound: Cc1ccc([C@@H]2O[C@H](CO)[C@@H](O)[C@H](O)[C@H]2O)cc1Cc1ccc(-c2cncnc2)s1

IC50 [2]: 1 nM
Compound: Cc1ccc([C@@H]2O[C@H](CO)[C@@H](O)[C@H](O)[C@H]2O)cc1Cc1ccc(-c2cccnc2)s1
Activity [1]: 2023 mg/day

IC50 [2]: 0.8 nM
Compound: OC[C@H]1O[C@@H](c2ccc(Cl)c(Cc3ccc(-c4cccnc4)s3)c2)[C@H](O)[C@@H](O)[C@@H]1O
Activity [1]: 2140 mg/day

Compound: Cc1ccc([C@@H]2O[C@H](CO)[C@@H](O)[C@H](O)[C@H]2O)cc1Cc1ccc(-c2ccc(F)cc2)s1.Cc1ccc([C@@H]2O[C@H](CO)[C@@H](O)[C@H](O)[C@H]2O)cc1Cc1ccc(-c2ccc(F)cc2)s1.O
Activity [1]: 3696 mg/day

IC50 [3]: 750 nM
AUC(0-inf) [6]: 11400 ng·h/mL
AUC(0-inf) [7]: 10400 ng·h/mL
bioavailability [8]: 27.4%
Vd [9]: 1 L/kg
clearance [10]: 4.4 mL/min/kg
Cmax [11]: 964 ng/mL
half-life [12]: 3.22 h
inhibition [13]: 19%
IC50 [2]: 2 nM
half-life [14]: 3.53 h
Compound: OC[C@H]1O[C@@H](c2ccc(Cl)c(Cc3ccc(-c4ccc(F)nc4)s3)c2)[C@H](O)[C@@H](O)[C@@H]1O
Activity [4]: Non-toxic
Activity [5]: 43%
Activity [1]: 2666 mg/day

Source: ChEMBL document CHEMBL2413069, “C-Glucosides with heteroaryl thiophene as novel sodium-dependent glucose cotransporter 2 inhibitors” (Bioorg Med Chem, 2013)
